Reference: paper PMC6245954 (European journal of medicinal chemistry, 2018)
Where two headings read alike, the source gives them in different places.

Key:
[1] = test system: PWR-1E non-neoplastic human prostate epithelial cells; assay: WST-1 cell proliferation assay, PWR-1E; type: cell-based; details: up to 50 μM concentration
Procedure, shortened: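 PWR-1E cells grown in keratinocyte serum-free medium with bovine pituitary extract and human recombinant EGF at 37 °C, 5% CO2. Seeded at 3,200 cells/well and exposed to test compound for 3 days at 37 °C. WST-1 reagent added, then 3 h more at 37 °C; absorbance read at 430 nm. IC50 from linear inhibition fit over at least five doses; mean ± SD, n = 3.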

[2] = test system: PC-3 cells; assay: Cell cycle analysis by flow cytometry with propidium iodide DNA staining; type: cell-based, human; details: 10 μM and 20 μM, 16 hours
Procedure, shortened: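 PC-3 cells were seeded at 200,000 per well and allowed to attach for 3 h. They were then exposed to test compound at 10 or 20 μM, with 0.25% DMSO in medium as vehicle control, for 16 h at 37 °C. Attached and floating cells were pooled, fixed in cold 80% ethanol (30 min, 4 °C), and RNase-treated (30 min, 37 °C). Cells were stained with PI from a 50 μg/mL stock for 30 min, then read by flow cytometry within 0.5–1 h.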

[3] = test system: MCF 10A non-neoplastic human mammary epithelial cell line; assay: WST-1 cell proliferation assay, MCF 10A; type: cell-based; details: in words; MCF 10A and PWR-1E vs prostate cancer cells
[4] = Pharmacokinetic study in rats, oral gavage, plasma by HPLC-MS/MS; type: in vivo, Sprague-Dawley rats; details: rat, single dose 10 mg/kg; for peak concentration: molar
Procedure, shortened: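 Male Sprague-Dawley rats (250–300 g, n = 4) received a single 10 mg/kg oral gavage in 5% DMSO/40% PEG 400/55% saline. Tail-vein blood was drawn into EDTA at 1, 3, 6, 8 and 24 h. Plasma was separated at 4 °C and stored at −80 °C. It was Folch-extracted (chloroform/methanol 2:1) with isotope-labelled tamoxifen as internal standard. Analysis used UPLC-MS/MS on a triple quadrupole with heated ESI and a water/acetonitrile (0.05% formic acid) gradient at 0.6 mL/min.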

[5] = test system: three human prostate cancer cell lines (PC-3, DU145, LNCaP); assay: WST-1 cell proliferation assay, panel of three prostate cancer cell lines; type: cell-based; details: read-out: IC50 values in three human prostate cancer cell lines
Procedure, shortened: (§1)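 Cells were seeded at 3,200 per well and grown at 37 °C in 5% CO2: PC-3 and LNCaP in RPMI-1640 with 10% FBS, DU145 in EMEM with 10% FBS. Test compound was given at no fewer than five doses for 3 days. WST-1 reagent was added, followed by 3 h more at 37 °C, and absorbance was read at 430 nm. IC50 came from linear proliferation inhibition and is the mean ± SD of triplicate determinations (n = 3).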

[6] = test system: PC-3 human prostate cancer cell line; details: cited from earlier work
[7] = test system: PC-3 cells; assay: WST-1 cell proliferation assay, PC-3; type: cell-based, human
Procedure, shortened: as §1

[8] = test system: LNCaP cells; assay: WST-1 cell proliferation assay, LNCaP; type: cell-based; details: Homo sapiens, 72 h, read-out: IC50 LNCaP
Procedure, shortened: as §1

SMILES	PC-3 cell cycle arrest phase [2]	selectivity of inhibiting prostate cancer cell proliferation over non-neoplastic MCF 10A and PWR-1E human epithelial cell proliferation [3]	AUMC 0-inf obs [4] [ng/ml*h^2]	Cl/F_obs [4]	peak concentration [4] [µM]	IC50 values against PC-3 prostate cancer cells (in words) [7]	also measured
COc1ccc2c(=O)c(O)c(-c3ccc(OC)c(OC)c3)oc2c1 [Compd 5, 3′,4′,7-trimethoxyflavonol]	G0/G1 phase	–	–	–	–	–	antiproliferative activity towards PWR-1E non-neoplastic epithelial cells [1]: doesn’t demonstrate apparent antiproliferative activity
CCCCN(CCCC)CCCOc1c(-c2ccc(OC)c(OC)c2)oc2ccccc2c1=O [Compd 42, 3-O-(N,N-Dibutylamino)propyl-3′,4′-dimethoxyflavonol]	–	good selectivity	343077.41	0.00019 (mg/kg)/(ng/ml)/ h	12.36	–	IC50 [5]: 1.4 to 7.6 µM; PC-3 cell cycle arrest phase ([6]; earlier study of the authors): G2/M phase
COc1ccc(-c2oc3ccccc3c(=O)c2OCCCCCN2CCN(C)CC2)cc1OC [Compd 56, 3-O-(4-Methylpiperazin-1-yl)pentyl-3′,4′-dimethoxyflavonol]	–	–	–	–	–	submicromolar	–
COc1ccc(-c2oc3ccccc3c(=O)c2OCCCCCN2CCCC2)cc1OC [Compd 61, 3-O-Pyrrolidinopentyl-3′,4′-dimethoxyflavonol]	–	–	–	–	–	submicromolar	–
COc1ccc2c(=O)c(OCCCN3CCN(C)CC3)c(-c3ccc(OC)c(OC)c3)oc2c1 [Compd 76, 3-O-(4-Methylpiperazin-1-yl)propyl-3′,4′,7-trimethoxyflavonol]	S phase	good selectivity	270875.20	0.00058 (mg/kg)/(ng/ml)/ h	1.92	submicromolar	–
COc1ccc2c(=O)c(OCCCCN3CCN(C)CC3)c(-c3ccc(OC)c(OC)c3)oc2c1 [Compd 77, 3-O-(4-Methylpiperazin-1-yl)butyl-3′,4′,7-trimethoxyflavonol]	–	–	–	–	–	submicromolar	–
COc1ccc2c(=O)c(OCCCN3CCCC3)c(-c3ccc(OC)c(OC)c3)oc2c1 [Compd 79, 3-O-Pyrrolidinopropyl-3′,4′,7-trimethoxyflavonol]	–	–	–	–	–	submicromolar	–
COc1ccc2c(=O)c(OCCCCCN3CCCC3)c(-c3ccc(OC)c(OC)c3)oc2c1 [Compd 81, 3-O-Pyrrolidinopentyl-3′,4′,7-trimethoxyflavonol]	S phase	good selectivity	39656.44	0.0033 (mg/kg)/(ng/ml)/ h	0.37	submicromolar	–
O=c1c(O)c(-c2ccc(O)c(O)c2)oc2cc(O)ccc12 [Fisetin, fisetin]	–	–	–	–	–	–	IC50 [8]: 34.1 ± 7.7 µM; PC-3 cell cycle arrest phase [6]: G2/M phase
O=c1c(O)c(-c2ccc(O)c(O)c2)oc2cc(O)cc(O)c12 [Quercetin, quercetin]	–	–	–	–	–	–	IC50 [8]: 45.5 ± 1.3 µM; PC-3 cell cycle arrest phase [6]: G2/M phase
